Experimental data from ChEMBL document CHEMBL1148860, “A non-toxic Hsp90 inhibitor protects neurons from Abeta-induced toxicity” (Bioorg Med Chem Lett, 2007).
The source made the active and inactive calls. The rule behind the calls is not given here.

How the values were obtained:
SK-BR-3 [1] = assay: Antiproliferative activity against SKBR3 cells upto 100 uM; assay type: functional, cell-based; settings: Homo sapiens
Outline: (§1)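 MCF-7 and SkBr3 cells incubated with compound over a range of concentrations up to 100 µM. Viable cells quantitated by MTS/PMS assay. Triplicate wells per experiment, three independent experiments; IC50 from dose–response, values as means ± SE.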

MCF7 [2] = assay: Antiproliferative activity against MCF7 cells upto 100 uM; assay type: functional, cell-based; settings: Homo sapiens; outline: as §1
Cortical neurone [3] = assay: Inhibition of beta-amyloid (1-42)-induced toxicity in embryonic rat brain primary cortical neurons after 48 hrs; assay type: functional, tissue-based
Outline: (§2)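 Primary cortical neurons pretreated with compound at a series of concentrations, then challenged with Aβ25–35 (10 µM), or Aβ1–42 in fewer cultures. Neurons labelled with calcein-AM (live) and propidium iodide (dead) and counted in several fields by fluorescence microscopy. EC50 taken from percentage survival.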

Cortical neurone [4] = assay: Inhibition of beta-amyloid (25-35)-induced toxicity in embryonic rat brain primary cortical neurons after 48 hrs; assay type: functional, tissue-based; outline: as §2
Cerebral cortex neuron [5] = assay: Increase in Hsp70 level in rat primary cortical neurons at 0.2 uM after 48 hrs; assay type: functional, cell-based
Outline: (§3)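 Primary cortical neurons incubated 48 h with compound, concentrations from 1 nM to 10 µM. Hsp70 levels measured against DMSO controls.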

Cerebral cortex neuron [6] = assay: Increase in Hsp70 level in rat primary cortical neurons at 1 nM after 48 hrs relative to control; assay type: functional, cell-based; outline: as §3
[7] = Cytotoxicity against rat neuronal cells at 10 uM after 72 hrs; assay type: cell-based; settings: neuron
Outline: (§4)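 Neuronal cultures given compound alone (10 µM) or DMSO vehicle. Viability read at 24 h and after 72 h. Percentage surviving neurons taken from three separate experiments, mean ± SE.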

LNCaP [8] = assay: Induction of Hsp90 protein in LNCap cells expressing mutated androgen receptor at 10 nM; assay type: functional, cell-based; settings: Homo sapiens
Outline: (§5)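 LNCaP prostate cancer cells, which carry a mutated androgen receptor, exposed to compound from 10 nM upward. Hsp90 induction and loss of client proteins AR and AKT assessed.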

LNCaP [9] = assay: Degradation of Hsp90 client protein androgen receptor in LNCap cells upto 1 uM; assay type: functional, cell-based; settings: Homo sapiens; outline: as §5
LNCaP [10] = assay: Degradation of Hsp90 client protein AKT in LNCap cells upto 1 uM; assay type: functional, cell-based; settings: Homo sapiens; outline: as §5
BMEC = assay: Permeability across BMECs; assay type: ADME, cell-based, Bos taurus; settings: cattle, TDE = time-dependent effect
Outline: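 Primary bovine BMEC monolayers mounted in a side-by-side diffusion chamber. Compound in the receiving chamber sampled over time, up to 90 min.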

[11] = Cytotoxicity against rat neuronal cells at 10 uM after 24 hrs; assay type: cell-based; settings: neuron; outline: as §4
SK-BR-3 [12] = assay: Antiproliferative activity against SKBR3 cells; assay type: functional, cell-based; settings: Homo sapiens; outline: as §1
MCF7 [13] = assay: Antiproliferative activity against MCF7 cells; assay type: functional, cell-based; settings: Homo sapiens; outline: as §1

Structure (SMILES)	Activity (SK-BR-3 [1])	Activity (MCF7 [2])	Activity (Cortical neurone [3])	Activity (Cortical neurone [4])	Activity (Cerebral cortex neuron [5])	Activity (Cerebral cortex neuron [6])	Activity [7]	Activity (LNCaP [8])	Activity (LNCaP [9])	Activity (LNCaP [10])	Activity (BMEC)	Activity [11]	Activity (SK-BR-3 [12])	Activity (MCF7 [13])
CO[C@H]1[C@H](O)[C@@H](O)[C@H](Oc2ccc3cc(NC(C)=O)c(=O)oc3c2)OC1(C)C	inactive	inactive	Active	Active	Active	Active	Not Active	Active	inactive	inactive	tde			
COC1=C2C[C@@H](C)C[C@H](OC)[C@H](O)[C@@H](C)/C=C(\C)[C@H](OC(N)=O)[C@@H](OC)/C=C\C=C(/C)C(=O)NC(=CC1=O)C2=O [GELDANAMYCIN]												Active	Dose-dependent effect	Dose-dependent effect
